These results are taken from ChEMBL document CHEMBL3045617, “Synthesis and antiviral activities of cyanoacrylate derivatives containing an alpha-aminophosphonate moiety” (J Agric Food Chem, 2008).

Assay [1] has as its system Tobacco mosaic virus. Nature of the assay: Antiviral activity against Tobacco mosaic virus (TMV) pre-treated with 62.5 ug/mL compound for 30 min followed by inoculation on left side of Nicotiana tabacum leaves assessed as virus inactivation effect measured 3 to 4 days post viral infection. In kind it is functional. The procedure, abridged:
(§1)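 Purified TMV is mixed with an equal volume of compound solution for 30 min. The mixture is rub-inoculated on the left half of N. tabacum leaves, and a solvent–virus mixture on the right half serves as control. Local lesions are recorded 3-4 days after inoculation. Inhibition % = (control − treated average lesions)/control × 100. Three repetitions. EC50 is derived from tests at several concentrations.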

The subject of assay [2] is Tobacco mosaic virus. Put plainly: Antiviral activity against Tobacco mosaic virus (TMV) pre-treated with 30.7 ug/mL compound for 30 min followed by inoculation on left side of Nicotiana tabacum leaves assessed as virus inactivation effect measured 3 to 4 days post viral infection. In kind it is functional. The procedure, abridged: as §1
Assay [3] has as its system Tobacco mosaic virus. Nature of the assay: Antiviral activity against Tobacco mosaic virus (TMV) pre-treated with 500 ug/mL compound for 30 min followed by inoculation on left side of Nicotiana tabacum leaves assessed as virus inactivation effect measured 3 to 4 days post viral infection. The format is functional. The procedure, abridged: as §1
Assay [4] relates to Tobacco mosaic virus. Put plainly: Antiviral activity against Tobacco mosaic virus (TMV) pre-treated with 125 ug/mL compound for 30 min followed by inoculation on left side of Nicotiana tabacum leaves assessed as virus inactivation effect measured 3 to 4 days post viral infection. The format is functional. Summed up:
as §1

Assay [5] relates to Tobacco mosaic virus. Put plainly: Antiviral activity against Tobacco mosaic virus (TMV) pre-treated with 250 ug/mL compound for 30 min followed by inoculation on left side of Nicotiana tabacum leaves assessed as virus inactivation effect measured 3 to 4 days post viral infection. In kind it is functional. Summed up: as §1
For assay [6], the system named is Tobacco mosaic virus. Put plainly: Antiviral activity against Tobacco mosaic virus (TMV) pre-treated with compound for 30 min followed by inoculation on left side of Nicotiana tabacum leaves assessed as virus inactivation effect measured 3 to 4 days post viral infection. The format is functional, organism-based. The procedure, abridged: as §1
The subject of assay [7] is Tobacco mosaic virus. Nature of the assay: Antiviral activity against Tobacco mosaic virus (TMV) inoculated on 500 ug/mL compound smeared Nicotiana tabacum leaves assessed as protective effect against viral infection measured 3 to 4 days post viral infection. In kind it is functional. The procedure, abridged:
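Half-leaf assay on same-age N. tabacum leaves. The compound solution is applied to the left half and solvent to the right half as control. After 12 h, leaves dusted with silicon carbide are brush-inoculated with purified TMV (6 × 10^-3 mg/mL) and then rinsed with water. Local lesions are counted 3-4 days later. Inhibition % = (control lesions − treated lesions)/control lesions × 100. Three repetitions.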

In assay [8] the test system is Tobacco mosaic virus. Put plainly: Antiviral activity against Tobacco mosaic virus (TMV) inoculated on whole Nicotiana tabacum leaves followed by smearing with 500 ug/mL compound solution on left side of leaves assessed as viral infection curative effect measured 3 to 4 days post viral infection. The format is functional. The procedure, abridged: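 Whole same-age N. tabacum leaves are brush-inoculated with purified TMV (6 × 10^-3 mg/mL), washed with water and dried. The compound solution is then applied to the left half and solvent to the right half as control. Local lesions are counted 3-4 days after inoculation. Inhibition % is calculated from average lesion counts, control versus treated. Three repetitions.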

Each structure is given as a SMILES string. ≈ marks a conversion by molar mass, not a printed value.

On to `CCOP(=O)(OCC)C(N/C(SC)=C(/C#N)C(N)=O)c1ccccc1F` (stereo not given), for which the Activity in the assay with Tobacco mosaic virus [1] is reported as 35.8%; in the assay on Tobacco mosaic virus [2] it was 26.9%; in the assay with Tobacco mosaic virus [3], 70.7%; in the assay with Tobacco mosaic virus [4], 46.2%; in the assay with Tobacco mosaic virus [5], 49%; in the assay on Tobacco mosaic virus [7] it was 42.8%. In the assay on Tobacco mosaic virus [8], the Activity came out at 25.4%. In addition, the EC50 – broadly, the concentration that produces a half-maximal response – in the assay with Tobacco mosaic virus [6] is 151 µg/mL (≈ 376 µM).

As to `CCOP(=O)(OCC)C(N/C(SC)=C(/C#N)C(=O)NCc1ccccc1)c1ccccc1` (stereo not given), the Activity in the assay with Tobacco mosaic virus [3] stood at 51.9%; in the assay on Tobacco mosaic virus [7], 55.1%; in the assay on Tobacco mosaic virus [8] it was 55%.

For `CCCOP(=O)(OCCC)C(N/C(SC)=C(/C#N)C(=O)NCc1ccccc1)c1ccccc1` (stereo not given), the Activity in the assay with Tobacco mosaic virus [3] came out at 50%; with Tobacco mosaic virus [7], 42.4%; with Tobacco mosaic virus [8], 53.8%.

In the case of `CS/C(NC(c1ccccc1)P(=O)(OC(C)C)OC(C)C)=C(\C#N)C(=O)NCc1ccccc1` (stereo not given), the Activity with Tobacco mosaic virus [3] worked out at 51.5%; with Tobacco mosaic virus [7] it was 39%; with Tobacco mosaic virus [8], 52.9%.

Consider `CCCCOP(=O)(OCCCC)C(N/C(SC)=C(/C#N)C(=O)NCc1ccccc1)c1ccccc1` (stereo not given), for which the Activity in the assay on Tobacco mosaic virus [3] was found to be 11%; with Tobacco mosaic virus [7] it was 45%; in the assay on Tobacco mosaic virus [8], 28.4%.

As to `CCOP(=O)(OCC)C(N/C(SC)=C(/C#N)C(=O)NCc1ccccc1)c1ccccc1F` (stereo not given), the Activity in the assay on Tobacco mosaic virus [1] came out at 41.2%; in the assay with Tobacco mosaic virus [2], 29%; in the assay on Tobacco mosaic virus [3], 73.4%; in the assay with Tobacco mosaic virus [4], 48.9%; in the assay on Tobacco mosaic virus [5], 58.9%; with Tobacco mosaic virus [7] it was 47.7%. In the assay on Tobacco mosaic virus [8], the Activity was 49.9%. Also, in the assay on Tobacco mosaic virus [6], the EC50 was 128 µg/mL (≈ 260 µM).

`CCOP(=O)(OCC)C(N/C(SC)=C(/C#N)C(=O)OC)c1ccccc1` (stereo not given): the Activity is 64.1% in the assay on Tobacco mosaic virus [3], 29.6% in the assay with Tobacco mosaic virus [7] and 56.7% in the assay on Tobacco mosaic virus [8].

As for `CCCOP(=O)(OCCC)C(N/C(SC)=C(/C#N)C(=O)OC)c1ccccc1` (stereo not given), the Activity in the assay with Tobacco mosaic virus [3] stood at 47.1%; with Tobacco mosaic virus [7], 44.4%; in the assay on Tobacco mosaic virus [8], 37.7%.

Turning to `COC(=O)/C(C#N)=C(\NC(c1ccccc1)P(=O)(OC(C)C)OC(C)C)SC` (stereo not given), the values for the Activity in the assay on Tobacco mosaic virus [3], in the assay with Tobacco mosaic virus [7] and in the assay with Tobacco mosaic virus [8] were 45.7%, 40.8% and 43.3%, respectively.

In the case of `CCCCOP(=O)(OCCCC)C(N/C(SC)=C(/C#N)C(=O)OC)c1ccccc1` (stereo not given), the Activity with Tobacco mosaic virus [1] is given as 53.7%; in the assay on Tobacco mosaic virus [2], 37.6%; in the assay on Tobacco mosaic virus [3] it was 92.8%; in the assay with Tobacco mosaic virus [4], 66.9%; in the assay with Tobacco mosaic virus [5] it was 70.2%; in the assay on Tobacco mosaic virus [7], 55.9%. Moreover, the Activity with Tobacco mosaic virus [8] worked out at 60.2%. Moreover, the EC50 in the assay with Tobacco mosaic virus [6] worked out at 55.5 µg/mL (≈ 122 µM).

Take `CCOP(=O)(OCC)C(N/C(SC)=C(/C#N)C(=O)OC)c1ccccc1F` (stereo not given): the Activity is listed as 52.5% in the assay with Tobacco mosaic virus [1]; 40.8% in the assay with Tobacco mosaic virus [2]; 92.1% in the assay with Tobacco mosaic virus [3]; 60.6% in the assay with Tobacco mosaic virus [4]; 69.7% with Tobacco mosaic virus [5]; 44% in the assay with Tobacco mosaic virus [7]. For the same compound, the Activity in the assay on Tobacco mosaic virus [8] is 58.4%. The EC50 in the assay on Tobacco mosaic virus [6] amounted to 55.3 µg/mL (≈ 133 µM).

Consider `CCCOP(=O)(OCCC)C(N/C(SC)=C(/C#N)C(=O)OCC)c1ccccc1` (stereo not given), for which the Activity with Tobacco mosaic virus [1] is 33.1%; in the assay on Tobacco mosaic virus [2] it was 20.9%; with Tobacco mosaic virus [3], 71%; in the assay on Tobacco mosaic virus [4], 47.9%; with Tobacco mosaic virus [5], 50.1%; in the assay with Tobacco mosaic virus [7], 41.6%. Moreover, the Activity with Tobacco mosaic virus [8] amounted to 50.5%. Besides, the concentration for a half-maximal effect (EC50) with Tobacco mosaic virus [6] is 159 µg/mL (≈ 361 µM).

For `CCOC(=O)/C(C#N)=C(\NC(c1ccccc1)P(=O)(OC(C)C)OC(C)C)SC` (stereo not given), the Activity with Tobacco mosaic virus [3] was 37.8%; in the assay on Tobacco mosaic virus [7], 37.6%; in the assay on Tobacco mosaic virus [8], 42.8%.

In the case of `CCCCOP(=O)(OCCCC)C(N/C(SC)=C(/C#N)C(=O)OCC)c1ccccc1` (stereo not given), the Activity is listed as 48.5% in the assay with Tobacco mosaic virus [1]; 42.6% in the assay with Tobacco mosaic virus [2]; 84% in the assay on Tobacco mosaic virus [3]; 51.6% in the assay on Tobacco mosaic virus [4]; 65.7% in the assay on Tobacco mosaic virus [5]; 56.5% with Tobacco mosaic virus [7]. The Activity with Tobacco mosaic virus [8] was 55.8%. The EC50 in the assay on Tobacco mosaic virus [6] is 62.6 µg/mL (≈ 134 µM).

Take `CCOC(=O)/C(C#N)=C(\NC(c1ccccc1F)P(=O)(OCC)OCC)SC` (stereo not given): the Activity in the assay on Tobacco mosaic virus [1] was determined as 39.1%; with Tobacco mosaic virus [2] it was 30.7%; in the assay with Tobacco mosaic virus [3], 74.1%; with Tobacco mosaic virus [4], 50.1%; in the assay on Tobacco mosaic virus [5], 64.1%; with Tobacco mosaic virus [7], 48.3%. Further, the Activity in the assay with Tobacco mosaic virus [8] came out at 50.7%. For the same compound, the half-maximal effective concentration (EC50) with Tobacco mosaic virus [6] was 118 µg/mL (≈ 275 µM).

Take `CCOCCOC(=O)/C(C#N)=C(\NC(c1ccccc1)P(=O)(OCC)OCC)SC` (stereo not given): the values for the Activity in the assay on Tobacco mosaic virus [3], in the assay on Tobacco mosaic virus [7] and with Tobacco mosaic virus [8] were 46.8%, 41.2% and 55.2%, respectively.

As to `CCCOP(=O)(OCCC)C(N/C(SC)=C(/C#N)C(=O)OCCOCC)c1ccccc1` (stereo not given), the Activity in the assay on Tobacco mosaic virus [3] stood at 51.5%; in the assay on Tobacco mosaic virus [7], 43.1%; in the assay with Tobacco mosaic virus [8], 43.2%.

`CCOCCOC(=O)/C(C#N)=C(\NC(c1ccccc1)P(=O)(OC(C)C)OC(C)C)SC` (stereo not given): the Activity is on record as 55.9% in the assay on Tobacco mosaic virus [3], 38.4% in the assay on Tobacco mosaic virus [7] and 35.1% in the assay with Tobacco mosaic virus [8].

For the compound `CCCCOP(=O)(OCCCC)C(N/C(SC)=C(/C#N)C(=O)OCCOCC)c1ccccc1` (stereo not given), the Activity in the assay on Tobacco mosaic virus [1] is given as 42.8%; in the assay on Tobacco mosaic virus [2] it was 27.8%; with Tobacco mosaic virus [3], 80.6%; with Tobacco mosaic virus [4], 53.8%; with Tobacco mosaic virus [5], 62%; with Tobacco mosaic virus [7], 44.4%. Besides, the Activity in the assay on Tobacco mosaic virus [8] is 51.8%. In addition, the EC50 in the assay on Tobacco mosaic virus [6] turned out to be 87.9 µg/mL (≈ 171 µM).

For `CCOCCOC(=O)/C(C#N)=C(\NC(c1ccccc1F)P(=O)(OCC)OCC)SC` (stereo not given), the Activity was 34.4% with Tobacco mosaic virus [1]; 20.8% with Tobacco mosaic virus [2]; 70% with Tobacco mosaic virus [3]; 44.2% in the assay on Tobacco mosaic virus [4]; 48.8% with Tobacco mosaic virus [5]; 48.3% in the assay with Tobacco mosaic virus [7]. Further, in the assay on Tobacco mosaic virus [8], the Activity is reported as 52.7%. The EC50 in the assay with Tobacco mosaic virus [6] was 167 µg/mL (≈ 353 µM).

`CCOP(=O)(OCC)C(N/C(SC)=C(/C#N)C(N)=O)c1ccccc1` (stereo not given): the Activity in the assay with Tobacco mosaic virus [3] was found to be 60.8%; with Tobacco mosaic virus [7], 55.6%; in the assay on Tobacco mosaic virus [8], 54.4%.

For the compound `CCCOP(=O)(OCCC)C(N/C(SC)=C(/C#N)C(N)=O)c1ccccc1` (stereo not given), the figures for the Activity with Tobacco mosaic virus [3], with Tobacco mosaic virus [7] and in the assay on Tobacco mosaic virus [8] were 63%, 45.8% and 53.9%, respectively.

As for `CS/C(NC(c1ccccc1)P(=O)(OC(C)C)OC(C)C)=C(\C#N)C(N)=O` (stereo not given), the Activity in the assay on Tobacco mosaic virus [3] amounted to 5.7%; with Tobacco mosaic virus [7], 54.4%; in the assay with Tobacco mosaic virus [8], 28.8%.

`CCCCOP(=O)(OCCCC)C(N/C(SC)=C(/C#N)C(N)=O)c1ccccc1` (stereo not given): the values for the Activity with Tobacco mosaic virus [3], in the assay with Tobacco mosaic virus [7] and in the assay with Tobacco mosaic virus [8] were 9.6%, 40.2% and 25.4%, respectively.

For `CNCC(=O)N[C@@H](CO)C(=O)N[C@H]1[C@H](O)[C@@H](O)[C@H](n2ccc(N)nc2=O)O[C@@H]1C(N)=O` [NINGNANMYCIN], the Activity in the assay on Tobacco mosaic virus [1] worked out at 60.1%; in the assay with Tobacco mosaic virus [2], 42.1%; in the assay on Tobacco mosaic virus [3], 99.5%; with Tobacco mosaic virus [4], 70%; in the assay on Tobacco mosaic virus [5], 80%; in the assay on Tobacco mosaic virus [7] it was 59.9%. In the assay with Tobacco mosaic virus [8], the Activity was 55.8%. Also, the EC50 in the assay on Tobacco mosaic virus [6] amounted to 50.9 µg/mL (≈ 115 µM).
